# Source: PubChem
# The entries come from a sample that favours hits as a whole.
# Jurkat NFkB inh: inhibitors of the PMA/ionomycin-induced NF-kB reporter in Jurkat cells | AID 435003 | PMA/ionomycin-induced NF-kB luciferase reporter, luminescence | 330,000 tested, 0.53% active | inhibition, % at 4 µM; in the data active = inhibition above about 50%
# 697 NFkB inh: inhibitors of the PMA/ionomycin-induced NF-kB reporter in 697 B cells; 697 B-cell NF-kB luciferase reporter, 16 h; inhibition, % at 4 µM; 330,000 tested, 0.33% active; in the data active = inhibition above about 35%
# UPR CHOP act: apoptotic UPR (CHOP) activation. CHO-CHOP luciferase reporter, luminescence; percent of tunicamycin response over DMSO baseline. activation, % at 10 µM. 330,000 tested, 0.34% active;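 active = at 10 µM dose, activation of 40% or more, normalized to positive control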;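 also: 100% = tunicamycin at 10 µg/mL and 0% = DMSO alone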
#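 System: CHO-CHOP luciferase reporter cell line; amount: 500 cells/well; buffer or medium: F12 medium containing 10% fetal bovine serum; incubation: 6 h compound exposure at 37 °C after overnight seeding; measured by: luciferase luminescence after 10 min with Steady-Glo reagent; evaluation: % reporter activation, DMSO baseline versus tunicamycin full activation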
# CHOP inhibitor: CHOP inhibition in unfolded protein response; CHO-K1 CHOP-promoter luciferase, tunicamycin-induced, 15-18 h; inhibition, % at 10 µM; 220,000 tested, 3.8% active; AID 2732;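 active = compounds that reduced the stress-induced luciferase reporter signal by more than about 70% of percent inhibition, limit read from the data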;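 also: 0% = tunicamycin plus vehicle and 100% = wells without tunicamycin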
# UPR XBP1 act: adaptive UPR (XBP1) activation | CHO-XBP1 luciferase reporter, IRE1-XBP1 UPR activation, luminescence; percent of tunicamycin response, DMSO as zero | activation, % at 20 µM | 330,000 tested, 0.33% active;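 active = versus positive control, 20 µM dose yields 30% or more activation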;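 also: 100% = tunicamycin at 10 µg/mL and 0% = DMSO only wells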
#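 Test system: CHO-XBP1 luciferase reporter cells | Buffer or medium: Serum-containing F12 medium, 10% FBS | Schedule: 6 h compound exposure at 37 °C, 5% CO2 | Detection: Steady-Glo luciferase glow luminescence, 10 min after reagent addition | Read-out basis: Activation, % of tunicamycin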
# Numbers without * were called inactive; / = not tested or not shown.
SMILES,Jurkat NFkB inh,697 NFkB inh,UPR CHOP act,CHOP inhibitor,UPR XBP1 act
Cc1ccc(C(=O)OCCOc2cccc(Cl)c2)cc1S(=O)(=O)N1CCOCC1,2.8,-2.4,2.2,/,-2.4
O=C1CC(c2ccc(O)c(O)c2)Oc2c1ccc(O)c2O (centres undefined),-12.4,4.1,2.6,-17.9,1.1
CNCCNS(=O)(=O)c1cccc2cnccc12,/,/,/,20.2,/
Cc1ccc2c(c1)N(C(=O)CCC(=O)NCCCN1CC(C)CC(C)C1)CCO2 (centres undefined),-15.4,1.0,-1.8,/,-1.2
CSc1cccc(-n2ccc(=O)c(C)c2C)c1,-8.6,11.1,-0.2,/,-3.8
O=C(CC1CCCCC1)OCn1nnc2ccccc2c1=O,-2.7,1.6,-0.7,82.3*,-1.4
O=C1/C(=C/c2cccnc2)Oc2cc(OS(=O)(=O)c3ccc(Cl)cc3)ccc21,2.9,-8.9,1.8,78.2*,0.4
Fc1ccccc1CNc1cc(Cl)cc(Cl)c1,-4.5,22.2,1.4,90.5*,-0.2
CCOc1ccc(S(=O)(=O)Nc2ccc(C(=O)NCC(c3ccccc3)N(C)C)cc2)cc1 (centres undefined),9.1,1.3,0.1,/,-5.1
Cc1sc2ncn(CC(=O)N3CCC(C(N)=O)CC3)c(=O)c2c1S(=O)(=O)N1CCOCC1,6.7,7.5,2.0,/,3.7
COc1ccc(C)cc1NCC(=O)Nc1ccc(C(C)(C)C)cc1,-14.6,-23.9,0.6,70.3*,4.5
O=C1CC(c2ccco2)Cc2nc(NCC3CCCO3)ncc21 (centres undefined),-4.5,-3.1,-0.8,81.7*,-1.9
CCOC(=O)c1csc(NC(=O)COc2ccc(Cl)cc2Cl)n1,-17.1,2.1,1.5,71.2*,-4.9
COc1ccc(-c2cc(-c3ccc(OC)cc3)c(C#N)c(SC)n2)cc1,-1.7,23.5,0.3,-9.2,-1.9
Cc1cc([N+](=O)[O-])nn1CCCC(=O)Nc1cc(Oc2ccccc2)cc([N+](=O)[O-])c1,2.2,-0.3,1.3,73.7*,-2.5
COc1ccc(/C=C2\C(=O)ON=C2c2ccccc2)cc1OC,5.5,-1.5,3.3,/,-1.1
CCN1C(=O)[C@@H]2[C@H](C1=O)[C@@H]1C(=O)Nc3ccccc3C(=O)N1[C@@H]2c1ccc(OC)cc1,14.2,22.6,0.7,/,1.6
CC1CCCN(S(=O)(=O)c2ccc(Br)s2)C1 (centres undefined),-1.0,20.2,-1.0,22.8,-4.7
Cc1ccnc(N/N=C/c2ccco2)n1,-15.3,-38.2,1.1,7.7,0.4
CNc1sc(C(=O)c2ccc(F)cc2)c(N)c1-c1nc2ccccc2s1,-16.5,-52.3,4.3,83.8*,3.9
C[C@@H]1CN([C@H](C)CO)C(=O)c2cc(NS(=O)(=O)c3cn(C)cn3)ccc2O[C@@H]1CN(C)S(C)(=O)=O,6.6,0.4,-1.1,/,-0.7
CC(C)(C)NC(=O)Cn1nnc(-c2ccccc2NC(=O)c2cnccn2)n1,-8.1,-8.0,2.1,-11.4,2.3
COc1ccc2c(c1)C(=NO)c1cc(OC)ccc1-2,-35.3,-24.3,0.1,72.1*,1.4
COc1ccc(C)cc1S(=O)(=O)N1CCCC(N2CCOCC2)C1 (centres undefined),-1.1,-6.5,-1.4,/,-3.8
CCOC(=O)c1c(-c2ccc(OC)cc2)csc1NC(=O)CCN1CCOCC1,2.8,2.7,-1.4,-5.0,1.0
SMILES,Jurkat NFkB inh,697 NFkB inh,UPR CHOP act,CHOP inhibitor,UPR XBP1 act
Oc1ccc(Nc2ccnc3cc(Cl)ccc23)cc1,-31.4,-6.9,0.3,9.0,1.7
O=c1ccc(-c2ccc(S(=O)(=O)Nc3ccc(F)cc3)o2)n[nH]1,-0.1,-5.5,-1.7,/,1.2
CO/N=C(\c1nonc1N)N1CCN(c2ccc([N+](=O)[O-])cc2Cl)CC1,7.7,-46.4,-1.5,72.9*,-0.7
O=C(NCc1ccc2c(c1)OCO2)c1ccc(CS(=O)(=O)c2ccc(Br)cc2)o1,4.4,-22.1,-0.7,74.1*,-6.0
Cc1ccc(/C=N/Nc2ccnc3cc(Cl)ccc23)c(C)c1,16.8,-21.0,25.6,104.8*,22.1
O=C(Nc1ccc(N2CCN(C(=O)c3ccc(Cl)cc3)CC2)cc1)c1ccc(Br)o1,5.5,-27.0,-3.4,76.7*,-3.8
Cc1c(C(=O)NC2CCCc3ccccc32)oc2ccc(S(=O)(=O)N3CCCCC3)cc12 (centres undefined),10.6,-15.5,0.7,84.8*,13.9
Cc1c(NC(=O)Nc2ccc(Cl)cc2)c(=O)n(-c2ccccc2)n1C,5.7,10.2,-1.3,31.6,-0.4
CCN(CC)CCOC(=O)c1ccc(N/C=C(/C#N)c2nc(-c3ccc(OC)c(OC)c3)cs2)cc1,-21.9,-13.8,2.5,-21.8,4.3
CCN(Cc1ccccc1)C(=O)CSc1ncn[nH]1,2.1,-1.9,2.6,/,-1.8
CCOc1ccc(/C(C)=N\NC(=O)Cc2ccccc2)cc1,5.1,0.4,-1.5,/,1.3
O=C(NCCNC(=O)c1cc(OCC(F)(F)F)ccc1OCC(F)(F)F)Nc1ccc(Cl)cc1,-27.4,-37.6,3.9,55.7,1.3
Cc1ccc(C2=NC(=O)/C(=C/c3cc(O)c(O)c(Br)c3)S2)cc1,2.8,0.0,0.6,72.5*,2.5
CC(C)(C)NC(=O)NC(=O)CSc1cccc(C(F)(F)F)c1,2.5,-0.1,-1.5,90.4*,-1.9
Cc1ccc(-c2nc(N)sc2-c2ccccc2)cc1C,-3.1,-7.3,0.8,86.7*,5.1
CC(C)n1c2ccccc2c2nnc(SCC(=O)OCN3C(=O)c4ccccc4C3=O)nc21,8.5,-4.1,0.9,90.5*,-0.7
O=C(O)c1cc(NC(=O)c2ccc(Cl)c([N+](=O)[O-])c2)cc(C(=O)O)c1,3.6,6.4,0.7,2.1,-3.4
O=[N+]([O-])c1ccc(/C=N/NC(=S)Nc2ccccc2F)o1,-9.4,-45.7,6.5,-2.0,1.7
Cc1cccc(C(=O)N(c2ccccn2)C(C)c2ccco2)c1 (centres undefined),-23.0,-21.6,1.3,-4.4,0.7
CC(=O)O[C@@H]1[C@@H](O)[C@@H](O)[C@H](Oc2c(-c3ccc(O)cc3)oc3c(CC=C(C)C)c(O)cc(O)c3c2=O)O[C@H]1C,-12.4,10.8,-1.0,/,-2.6
Cc1nc(N2CCCCC2)c2c(C)c(C(=O)Nc3ccccc3C(F)(F)F)sc2n1,-10.5,-13.6,-0.3,70.6*,-1.1
CCCCOc1ccc(CSCCN)cc1Cl,-17.2,16.7,3.8,73.2*,-0.2
COC(=O)/C(C#N)=C/c1c(Oc2cccc(C)c2C)nc2ccccn2c1=O,20.2,6.3,-0.6,86.4*,8.0
O=C(N/N=C/c1cc(Br)ccc1O)c1ccncc1,14.1,-35.2,0.3,69.2,-1.2
Cc1ccc(NC(=O)c2cc(-c3cccc(O)c3)on2)cc1C,-68.3,-42.7,2.8,85.8*,5.8
SMILES,Jurkat NFkB inh,697 NFkB inh,UPR CHOP act,CHOP inhibitor,UPR XBP1 act
Cc1ccc(C)c(N=Cc2cc3c(cc2[N+](=O)[O-])OCO3)c1,-1.0,-1.6,3.3,81.2*,4.0
Oc1ccc(/C=N/Nc2ccnc3cc(Cl)ccc23)c(O)c1,-23.9,-75.5,10.0,90.2*,1.6
COc1cccc(/C=N/NC(=O)c2ccc([N+](=O)[O-])cc2Cl)c1O,-0.1,-4.6,-0.1,70.1*,-1.7
O=[N+]([O-])c1ccc(Oc2ccc(F)cc2)c2ccncc12,4.6,13.1,-4.8,77.0*,-0.4
COCCn1c(SCC(=O)Nc2ccccc2C)nc2c(oc3ccccc32)c1=O,3.9,-0.4,-0.5,79.2*,-0.4
COc1ccc(CCN2CC(C(=O)N(C)C3CCOCC3)CCC2=O)cc1 (centres undefined),-9.7,-12.9,-1.5,/,-2.0
